Measurements as given in ChEMBL document CHEMBL4396907, “Structure-activity relationship study and biological evaluation of SAC-Garlic acid conjugates as novel anti-inflammatory agents” (Eur J Med Chem, 2019).
The source made the active and inactive calls. The calls are words filed in the database; no cut-off is given here.

Legend:
[1] = target: Toll-like receptor 2 (Mus musculus, UniProt Q9QUN7); test: Antagonist activity at TLR2 in mouse RAW264.7 cells assessed as PAM3CSK4-induced NO production measured after 24 hrs by Griess assay; type: cell-based
How it was run: (§1)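 RAW 264.7 cells in DMEM/10% FBS/pen-strep, 80,000 per well, preincubated 24 h at 37 °C, 5% CO2. Nonadherent cells removed, medium changed to plain DMEM. Cells co-treated with compound and 200 ng/mL Pam3CSK4 for 24 h. Nitrite in supernatant measured by modified Griess reagent (sulfanilic acid/phosphoric acid, then naphthylethylenediamine), read at OD560. Triplicate.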

[2] = target: Toll-like receptor 2 (Mus musculus) (UniProt Q9QUN7); test: Antagonist activity at TLR2 in mouse RAW264.7 cells assessed as PAM3CSK4-induced NO production at 150 uM measured after 24 hrs by Griess assay; type: cell-based; how it was run: as §1
[3] = target: Toll-like receptor 2 (Homo sapiens) (UniProt O60603); test: Inhibition of TLR2 in human HEK-Blue hTLR2 cells assessed as suppression of PAM3CSK4-induced SEAP signaling after 24 hrs by quanti-blue assay; type: cell-based
How it was run: (§2)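 HEK-Blue hTLR2 cells (human TLR2, CD14 and NF-κB/AP-1-driven SEAP reporter), 4×10^4 per well, grown 24 h in DMEM/10% FBS. Changed to plain DMEM with compound (0–100 µM) plus 20 ng/ml Pam3CSK4 (TLR1/2) or 20 ng/ml Pam2CSK4 (TLR2/6) for 24 h. Supernatant SEAP read with QUANTI-Blue at 37 °C, OD620 after 15–30 min. Mean ± SD of three independent experiments.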

[4] = target: Toll-like receptor 2 (Homo sapiens) (UniProt O60603); test: Inhibition of TLR2 in human THP1 assessed as decrease in PAM3CSK4 induced TNF-alpha expression measured after 4 hrs by ELISA
[5] = target: Toll-like receptor 2 (Mus musculus) (UniProt Q9QUN7); test: Inhibition of TLR2 in mouse RAW264.7 cells assessed as decrease in PAM3CSK4 induced TNF-alpha expression at 25 uM measured after 24 hrs by ELISA relative to control; type: cell-based
How it was run: (§3)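 RAW 264.7 cells or human PBMC, 1×10^6 per well in DMEM/10% FBS/pen-strep, treated with compound plus 50 ng/ml Pam3CSK4 for 24 h at 37 °C. Supernatants frozen at −80 °C. TNF-α measured by sandwich ELISA against recombinant standards, triplicate samples. Mean ± SD, three independent experiments.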

[6] = test system: RAW264.7; test: Cytotoxicity against mouse RAW264.7 cells assessed as effect on cell viability at 6.25 to 100 uM cotreated with PAM3CSK4 measured after 24 hrs by MTT assay; type: cell-based; settings: raw264.7, 24 h
How it was run: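 RAW 264.7 cells, 80,000 per well, grown 24 h in DMEM/10% FBS/pen-strep. Medium then switched to plain DMEM containing compound plus Pam3CSK4 (final 200 ng/ml) for 24 h. MTT (5 mg/ml stock in PBS) added for 4 h, formazan dissolved in DMSO, absorbance read at 450 nm.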

[7] = Inhibition of PAM3CSK4-induced TLR2 expression in human HEK-Blue Htlr2 cells at 12.5 uM by Western blot analysis relative to control; type: functional; settings: HEK-Blue hTLR2, read-out: INH
How it was run: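 HEK-Blue hTLR2 cells, 1.5×10^6 per well, grown 24 h, then in plain DMEM with compound and 50 ng/mL Pam3CSK4 for 24 h. Lysed in RIPA/PMSF. Equal lysate amounts run on SDS-PAGE and transferred to nitrocellulose. Blocked in 5% milk, probed overnight at 4 °C with anti-TLR2, then HRP secondary.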

[8] = target: Toll-like receptor 2 (Mus musculus) (UniProt Q9QUN7); test: Inhibition of TLR2 in mouse RAW264.7 cells assessed as decrease in PAM3CSK4 induced TNF-alpha expression measured after 24 hrs by ELISA; type: cell-based; how it was run: as §3
[9] = target: Toll-like receptor 1/2 (Homo sapiens) (UniProt O60603+Q15399); test: Inhibition of PAM3CSK4-induced TLR1/2 activation in human HEK-Blue hTLR2 cells; type: cell-based; how it was run: as §2
[10] = target: Toll-like receptor 2 (Homo sapiens) (UniProt O60603); test: Inhibition of TLR2 in human PBMC cells assessed as PAM3CSK4-induced TLR2/Myd88 heterodimerization formation by immunoprecipitation assay; type: cell-based
How it was run: (§4)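 Human PBMC, 10^6 cells/mL, given vehicle, Pam3CSK4 (50 ng/mL) or Pam2CSK4 (50 ng/mL) with compound for 24 h. Lysates incubated with anti-TLR2 overnight at 4 °C, then protein A agarose for 4 h. Beads washed three times and boiled in SDS buffer. Immunoprecipitates blotted for TLR1, TLR2, TLR6 and MyD88.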

[11] = target: Toll-like receptor 2 (Homo sapiens) (UniProt O60603); test: Inhibition of TLR2 in human PBMC cells assessed as decrease in PAM3CSK4 induced TNF-alpha expression at 12.5 uM measured after 24 hrs by ELISA relative to control; type: cell-based; how it was run: as §3
[12] = target: Toll-like receptor 2 (Homo sapiens) (UniProt O60603); test: Inhibition of TLR2 in human PBMC cells assessed as PAM2CSK4-induced TLR2/6 heterodimerization formation by immunoprecipitation assay; type: cell-based; how it was run: as §4
[13] = target: Toll-like receptor 3 (Homo sapiens) (UniProt O15455); test: Inhibition of Poly:IC-induced TLR3 activation in human HEK-Blue hTLR3 cells; type: cell-based
How it was run: (§5)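 HEK-Blue hTLR4 or hTLR3 reporter cells, 4×10^4 per well, grown 24 h, then switched to plain DMEM with compound (0–50 µM). Stimulant was 20 ng/ml LPS for hTLR4 and 20 µg/ml Poly:IC for hTLR3, for 24 h. Supernatant SEAP measured by QUANTI-Blue at OD620. Vehicle as negative control. Three independent experiments.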

[14] = target: Toll-like receptor 4 (Homo sapiens) (UniProt O00206); test: Inhibition of LPS-induced TLR4 activation in human HEK-Blue hTLR4 cells; type: cell-based; how it was run: as §5
[15] = target: TLR2/TLR6 (Homo sapiens) (UniProt O60603+Q9Y2C9); test: Inhibition of PAM2CSK4-induced TLR2/6 activation in human HEK-Blue hTLR2 cells; type: cell-based; how it was run: as §2
[16] = target: Toll-like receptor 2 (Homo sapiens) (UniProt O60603); test: Inhibition of TLR2 in human PBMC cells assessed as PAM2CSK4-induced TLR2/Myd88 heterodimerization formation by immunoprecipitation assay; type: cell-based; how it was run: as §4
[17] = target: Toll-like receptor 2 (Homo sapiens) (UniProt O60603); test: Inhibition of TLR2 in human PBMC cells assessed as PAM3CSK4-induced TLR1/2 heterodimerization formation by immunoprecipitation assay; type: cell-based; how it was run: as §4
[18] = target: Toll-like receptor 2 (Homo sapiens) (UniProt O60603); test: Inhibition of TLR2 in human HEK-Blue hTLR2 cells assessed as suppression of PAM3CSK4-induced SEAP signaling at 25 uM after 24 hrs by quanti-blue assay relative to control; type: cell-based; how it was run: as §2

Sequence of Toll-like receptor 2 (Homo sapiens) (O60603 whole entry): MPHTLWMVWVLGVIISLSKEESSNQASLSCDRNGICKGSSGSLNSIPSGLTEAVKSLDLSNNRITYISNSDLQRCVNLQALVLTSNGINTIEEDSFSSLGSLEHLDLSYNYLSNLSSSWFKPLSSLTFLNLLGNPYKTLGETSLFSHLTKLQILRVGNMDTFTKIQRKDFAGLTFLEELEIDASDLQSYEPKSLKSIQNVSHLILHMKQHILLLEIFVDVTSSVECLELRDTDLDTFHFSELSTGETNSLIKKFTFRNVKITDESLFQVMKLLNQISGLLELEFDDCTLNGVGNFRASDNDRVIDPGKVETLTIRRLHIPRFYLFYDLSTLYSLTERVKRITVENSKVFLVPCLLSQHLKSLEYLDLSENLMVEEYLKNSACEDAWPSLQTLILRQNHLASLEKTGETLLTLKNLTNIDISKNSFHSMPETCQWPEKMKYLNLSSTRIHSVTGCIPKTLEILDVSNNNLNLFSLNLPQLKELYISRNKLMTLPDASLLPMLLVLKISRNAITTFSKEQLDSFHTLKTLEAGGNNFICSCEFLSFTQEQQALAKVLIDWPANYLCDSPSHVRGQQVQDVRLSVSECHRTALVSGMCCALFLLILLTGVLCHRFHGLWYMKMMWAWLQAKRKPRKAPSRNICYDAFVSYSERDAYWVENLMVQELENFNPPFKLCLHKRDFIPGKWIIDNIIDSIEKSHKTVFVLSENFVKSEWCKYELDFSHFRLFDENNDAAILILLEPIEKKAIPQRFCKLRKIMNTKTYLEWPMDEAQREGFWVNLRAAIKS
Sequence of Toll-like receptor 2 (Q9QUN7 whole entry): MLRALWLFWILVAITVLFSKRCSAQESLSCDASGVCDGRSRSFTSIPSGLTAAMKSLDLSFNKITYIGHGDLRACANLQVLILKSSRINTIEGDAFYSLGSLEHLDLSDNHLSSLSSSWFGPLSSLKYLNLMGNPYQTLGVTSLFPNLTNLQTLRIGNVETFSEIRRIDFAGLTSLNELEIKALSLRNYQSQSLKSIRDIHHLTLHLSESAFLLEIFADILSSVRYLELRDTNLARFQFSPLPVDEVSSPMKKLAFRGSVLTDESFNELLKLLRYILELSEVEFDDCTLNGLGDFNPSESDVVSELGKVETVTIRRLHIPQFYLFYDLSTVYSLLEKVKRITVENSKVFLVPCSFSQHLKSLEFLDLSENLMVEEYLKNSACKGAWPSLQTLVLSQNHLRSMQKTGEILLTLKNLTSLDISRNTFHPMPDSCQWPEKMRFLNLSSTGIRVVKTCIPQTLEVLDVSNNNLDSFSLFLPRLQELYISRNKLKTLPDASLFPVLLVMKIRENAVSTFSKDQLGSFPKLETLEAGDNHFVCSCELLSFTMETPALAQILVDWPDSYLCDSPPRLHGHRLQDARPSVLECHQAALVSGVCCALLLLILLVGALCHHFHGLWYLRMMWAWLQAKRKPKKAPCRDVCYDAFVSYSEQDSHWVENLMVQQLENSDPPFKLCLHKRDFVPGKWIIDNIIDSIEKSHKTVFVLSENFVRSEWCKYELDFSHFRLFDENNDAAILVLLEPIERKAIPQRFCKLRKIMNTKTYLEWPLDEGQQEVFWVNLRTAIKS
Sequence of Toll-like receptor 2 (Mus musculus) (Q9QUN7 whole entry): as above
Sequence of Toll-like receptor 4 (Homo sapiens) (O00206 whole entry): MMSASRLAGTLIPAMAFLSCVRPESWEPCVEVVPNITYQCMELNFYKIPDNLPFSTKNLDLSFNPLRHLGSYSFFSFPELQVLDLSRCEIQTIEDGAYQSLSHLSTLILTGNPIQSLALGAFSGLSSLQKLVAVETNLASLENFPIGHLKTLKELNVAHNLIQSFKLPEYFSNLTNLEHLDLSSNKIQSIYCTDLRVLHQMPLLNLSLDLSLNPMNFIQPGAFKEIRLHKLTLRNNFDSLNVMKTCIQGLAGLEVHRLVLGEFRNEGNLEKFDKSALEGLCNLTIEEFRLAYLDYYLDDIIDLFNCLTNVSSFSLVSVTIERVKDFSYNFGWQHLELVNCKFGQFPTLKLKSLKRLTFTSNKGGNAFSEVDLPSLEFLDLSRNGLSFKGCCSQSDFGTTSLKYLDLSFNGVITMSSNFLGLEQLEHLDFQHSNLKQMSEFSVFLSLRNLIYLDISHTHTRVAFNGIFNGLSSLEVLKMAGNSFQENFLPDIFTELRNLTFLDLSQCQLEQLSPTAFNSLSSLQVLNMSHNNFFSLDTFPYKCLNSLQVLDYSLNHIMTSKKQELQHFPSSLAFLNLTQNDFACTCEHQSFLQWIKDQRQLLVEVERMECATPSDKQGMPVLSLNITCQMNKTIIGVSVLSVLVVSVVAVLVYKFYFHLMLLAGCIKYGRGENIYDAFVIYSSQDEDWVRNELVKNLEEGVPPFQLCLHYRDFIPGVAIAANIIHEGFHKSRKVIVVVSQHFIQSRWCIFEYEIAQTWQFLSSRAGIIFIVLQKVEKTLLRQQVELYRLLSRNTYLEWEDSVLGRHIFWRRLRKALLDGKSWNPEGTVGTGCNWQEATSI
Sequence of Toll-like receptor 3 (Homo sapiens) (O15455 whole entry): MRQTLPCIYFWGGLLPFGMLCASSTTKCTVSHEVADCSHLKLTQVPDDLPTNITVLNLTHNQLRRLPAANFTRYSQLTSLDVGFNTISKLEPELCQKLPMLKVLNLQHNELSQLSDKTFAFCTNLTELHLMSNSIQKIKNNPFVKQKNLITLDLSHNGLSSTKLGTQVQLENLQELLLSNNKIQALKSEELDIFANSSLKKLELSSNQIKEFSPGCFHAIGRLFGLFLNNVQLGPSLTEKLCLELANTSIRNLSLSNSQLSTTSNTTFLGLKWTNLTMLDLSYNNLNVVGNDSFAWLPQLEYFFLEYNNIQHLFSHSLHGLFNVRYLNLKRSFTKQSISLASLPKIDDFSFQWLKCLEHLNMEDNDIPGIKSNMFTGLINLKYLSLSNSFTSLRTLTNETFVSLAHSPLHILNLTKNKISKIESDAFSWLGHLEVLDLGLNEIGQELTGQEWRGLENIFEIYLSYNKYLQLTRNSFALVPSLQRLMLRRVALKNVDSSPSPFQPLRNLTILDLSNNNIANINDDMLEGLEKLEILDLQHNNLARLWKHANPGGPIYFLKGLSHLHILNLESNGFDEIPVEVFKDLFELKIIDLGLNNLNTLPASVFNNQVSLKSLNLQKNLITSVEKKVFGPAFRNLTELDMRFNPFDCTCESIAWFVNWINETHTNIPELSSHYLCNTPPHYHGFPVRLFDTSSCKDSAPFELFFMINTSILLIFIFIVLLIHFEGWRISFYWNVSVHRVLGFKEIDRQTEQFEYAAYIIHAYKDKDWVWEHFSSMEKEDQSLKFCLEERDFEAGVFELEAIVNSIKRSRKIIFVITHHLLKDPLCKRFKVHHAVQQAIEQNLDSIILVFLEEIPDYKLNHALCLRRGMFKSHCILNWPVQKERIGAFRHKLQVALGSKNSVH

| Structure (SMILES) | IC50 [1] [µM] | further results |
| --- | --- | --- |
| C#CCSC[C@H](NC(=O)c1cc(O)cc(O)c1)C(=O)OC | 41.8 | – |
| C#CCSC[C@H](N)C(=O)O | – | Activity [2]: inactive |
| COC(=O)[C@H](CSCc1ccccc1)NC(=O)c1cc(OC)c(OC)c(OC)c1 | 32.6 | – |
| COC(=O)[C@H](CSCc1ccc(F)cc1)NC(=O)c1cc(O)cc(O)c1 | 38.3 | – |
| COC(=O)[C@@H](N)CSCc1ccc(F)cc1 | 99.6 | – |
| O=C(O)c1ccc(O)cc1 [PARABEN] | 118 | – |
| COC(=O)[C@@H](N)CSCc1ccccc1 | 117 | – |
| O=C(O)c1cc(O)c(O)c(O)c1 [GALLIC ACID] | 69.3 | – |
| C#CCSC[C@H](N)C(=O)OC | 94.4 | – |
| C=CCCCSC[C@H](NC(=O)c1cc(O)c(O)c(O)c1)C(=O)OC | 39.2 | – |
| C=CCSC[C@H](N)C(=O)O | – | Activity [2]: inactive; inhibition [3]: inactive |
| O=C(O)c1cc(O)cc(O)c1 [3,5-DIHYDROXYBENZOIC ACID] | 117 | – |
| C=CCCCSC[C@H](NC(=O)c1cc(O)cc(O)c1)C(=O)OC | 57.7 | – |
| C=CCSC[C@H](NC(=O)c1cc(OC)c(OC)c(OC)c1)C(=O)OC | 49.3 | – |
| C=CCCSC[C@H](NC(=O)c1cc(O)c(O)c(O)c1)C(=O)OC | 57.7 | – |
| C=CCSC[C@H](NC(=O)c1cc(O)c(O)c(O)c1)C(=O)OC | 52.1 | – |
| C#CCSC[C@H](NC(=O)c1cc(O)c(O)c(O)c1)C(=O)OC | 71.5 | – |
| C=CCCSC[C@H](N)C(=O)O | – | Activity [2]: inactive |
| C=CCCCSC[C@H](NC(=O)c1cc(OC)c(OC)c(OC)c1)C(=O)OC | 22.5 | inhibition [4]: Active; inhibition [5]: 50%; Activity [6]: Non-Toxic; inhibition at 12.5 µM [7]: > 90%; inhibition [3]: Dose-dependent effect; inhibition [8]: Dose-dependent effect; inhibition [9]: Active; inhibition [10]: Active; inhibition [11]: > 95%; inhibition [12]: Active; inhibition [13]: inactive; inhibition [14]: inactive; inhibition [15]: Active; inhibition [16]: Active; inhibition [17]: Active; inhibition [18]: 50% |
| C=CCCSC[C@H](NC(=O)c1ccc(O)cc1)C(=O)OC | 54.9 | – |

| Structure (SMILES) | IC50 [1] [µM] | further results |
| --- | --- | --- |
| N[C@@H](CSCc1ccccc1)C(=O)O | – | Activity [2]: inactive |
| C=CCSC[C@H](N)C(=O)OC | 54.4 | – |
| C=CCCSC[C@H](NC(=O)c1cc(O)cc(O)c1)C(=O)OC | 35.8 | – |
| N[C@@H](CSCc1ccc(F)cc1)C(=O)O | – | Activity [2]: inactive |
| COC(=O)[C@H](CSCc1ccc(F)cc1)NC(=O)c1ccc(O)cc1 | 37.3 | – |
| C=CCCCSC[C@H](N)C(=O)O | – | Activity [2]: inactive |
| C=CCSC[C@H](NC(=O)c1ccc(O)cc1)C(=O)OC | 40.5 | – |
| C=CCCCSC[C@H](NC(=O)c1ccc(O)cc1)C(=O)OC | 53 | – |
| COC(=O)[C@H](CSCc1ccccc1)NC(=O)c1ccc(O)cc1 | 52.1 | – |
| COC(=O)[C@H](CSCc1ccccc1)NC(=O)c1cc(O)c(O)c(O)c1 | 60.7 | – |
| COC(=O)[C@H](CSCc1ccc(F)cc1)NC(=O)c1cc(O)c(O)c(O)c1 | 50.2 | – |
| C=CCCSC[C@H](NC(=O)c1cc(OC)c(OC)c(OC)c1)C(=O)OC | 27.3 | – |
| COC(=O)[C@H](CSCc1ccc(F)cc1)NC(=O)c1cc(OC)c(OC)c(OC)c1 | 28.6 | – |
| C#CCSC[C@H](NC(=O)c1cc(OC)c(OC)c(OC)c1)C(=O)OC | 53.2 | – |
| C=CCCSC[C@H](N)C(=O)OC | 45.5 | – |
| C=CCCCSC[C@H](N)C(=O)OC | 31.3 | – |
| C=CCSC[C@H](NC(=O)c1cc(O)cc(O)c1)C(=O)OC | 58.5 | – |
| COC(=O)[C@H](CSCc1ccccc1)NC(=O)c1cc(O)cc(O)c1 | 50.5 | – |
| C#CCSC[C@H](NC(=O)c1ccc(O)cc1)C(=O)OC | 54.8 | – |
| COc1cc(C(=O)O)cc(OC)c1OC [3,4,5-TRIMETHOXYBENZOIC ACID] | 53.8 | – |
